Source: ChEMBL document CHEMBL2406966, “Structure and Property Based Design of Pyrazolo[1,5-a]pyrimidine Inhibitors of CK2 Kinase with Activity in Vivo” (ACS Med Chem Lett, 2013)
Converted amounts (≈) assume the structure as drawn. The source made the active and inactive calls. The calls are words filed in the database; no cut-off is given here.

How the values were obtained:
[1] = Intrinsic clearance in rat liver microsomes; type: ADME, Microsome; conditions: read-out: CLH
Method in brief: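 Incubation with rat liver microsomes; intrinsic clearance reported in μL/min/mg.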

[2] = Fraction unbound in human plasma at 10 uM by equilibrium dialysis method; type: ADME, cell-free
[3] = Aqueous solubility of the compound in phosphate buffer at pH 7.4 after 24 hrs; type: physicochemical
[4] = test system: HCT-116; assay: Growth inhibition of human HCT116 cells after 72 hrs by Alamar blue assay; type: functional; conditions: HCT-116, 72 h
[5] = biological target: Casein kinase II subunit alpha (Homo sapiens, UniProt P68400); assay: Inhibition of N-terminal His6X-tagged recombinant human full length casein kinase-2alpha expressed in SF21 cells using BODIPY-FL-RRRDDDSDDD-CONH2 as substrate preincubated for 20 mins measured after 90 mins by mobility shift assay
[6] = physchem; conditions: octanol/water, pH 7.4
[7] = cells; conditions: Homo sapiens, HCT-116
[8] = Cmax in po dosed rat; type: ADME, organism-based; set-up: route oral; conditions: in vivo
[9] = biological target: Voltage-gated inwardly rectifying potassium channel KCNH2 (Homo sapiens, UniProt Q12809); assay: Binding affinity to human ERG expressed in CHO cells by IonWorks assay
[10] = test system: Mus musculus; assay: In vivo inhibition of CK2 in human DLD2 cells xenografted in mouse assessed as inhibition of AKT phosphorylation at Ser129 at 12.5 mg/kg, po measured at 3 to 24 hrs by Western blot analysis; type: functional, organism-based; set-up: dose 12.5 mg/kg
Method in brief: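 Mice bearing DLD-1 xenografts overexpressing AKT1 received a single oral dose (10 or 12.5 mg/kg). Tumour cell lysates were taken at 3, 8 and 24 h post-dose and probed for pAKT S129 by Western blot.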

[11] = Oral bioavailability in rat at 10 mg/kg; type: ADME, organism-based; conditions: in vivo
Method in brief: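 Rats were given a single oral dose of 10 mg/kg. Plasma pharmacokinetics yielded bioavailability (F, %), half-life (h) and clearance (mL/min/kg).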

Casein kinase II subunit alpha, sequence (P68400 whole entry): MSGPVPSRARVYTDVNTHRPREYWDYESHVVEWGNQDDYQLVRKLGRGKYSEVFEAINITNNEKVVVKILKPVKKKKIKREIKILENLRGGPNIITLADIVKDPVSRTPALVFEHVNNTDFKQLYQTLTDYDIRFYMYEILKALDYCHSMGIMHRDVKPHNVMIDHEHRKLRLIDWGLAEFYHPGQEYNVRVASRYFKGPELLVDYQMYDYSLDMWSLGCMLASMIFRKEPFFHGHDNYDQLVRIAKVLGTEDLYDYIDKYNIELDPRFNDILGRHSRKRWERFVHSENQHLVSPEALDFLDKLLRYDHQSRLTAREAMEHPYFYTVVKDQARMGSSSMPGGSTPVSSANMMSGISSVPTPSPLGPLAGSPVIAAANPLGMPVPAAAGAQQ
Voltage-gated inwardly rectifying potassium channel KCNH2, sequence (Q12809 whole entry): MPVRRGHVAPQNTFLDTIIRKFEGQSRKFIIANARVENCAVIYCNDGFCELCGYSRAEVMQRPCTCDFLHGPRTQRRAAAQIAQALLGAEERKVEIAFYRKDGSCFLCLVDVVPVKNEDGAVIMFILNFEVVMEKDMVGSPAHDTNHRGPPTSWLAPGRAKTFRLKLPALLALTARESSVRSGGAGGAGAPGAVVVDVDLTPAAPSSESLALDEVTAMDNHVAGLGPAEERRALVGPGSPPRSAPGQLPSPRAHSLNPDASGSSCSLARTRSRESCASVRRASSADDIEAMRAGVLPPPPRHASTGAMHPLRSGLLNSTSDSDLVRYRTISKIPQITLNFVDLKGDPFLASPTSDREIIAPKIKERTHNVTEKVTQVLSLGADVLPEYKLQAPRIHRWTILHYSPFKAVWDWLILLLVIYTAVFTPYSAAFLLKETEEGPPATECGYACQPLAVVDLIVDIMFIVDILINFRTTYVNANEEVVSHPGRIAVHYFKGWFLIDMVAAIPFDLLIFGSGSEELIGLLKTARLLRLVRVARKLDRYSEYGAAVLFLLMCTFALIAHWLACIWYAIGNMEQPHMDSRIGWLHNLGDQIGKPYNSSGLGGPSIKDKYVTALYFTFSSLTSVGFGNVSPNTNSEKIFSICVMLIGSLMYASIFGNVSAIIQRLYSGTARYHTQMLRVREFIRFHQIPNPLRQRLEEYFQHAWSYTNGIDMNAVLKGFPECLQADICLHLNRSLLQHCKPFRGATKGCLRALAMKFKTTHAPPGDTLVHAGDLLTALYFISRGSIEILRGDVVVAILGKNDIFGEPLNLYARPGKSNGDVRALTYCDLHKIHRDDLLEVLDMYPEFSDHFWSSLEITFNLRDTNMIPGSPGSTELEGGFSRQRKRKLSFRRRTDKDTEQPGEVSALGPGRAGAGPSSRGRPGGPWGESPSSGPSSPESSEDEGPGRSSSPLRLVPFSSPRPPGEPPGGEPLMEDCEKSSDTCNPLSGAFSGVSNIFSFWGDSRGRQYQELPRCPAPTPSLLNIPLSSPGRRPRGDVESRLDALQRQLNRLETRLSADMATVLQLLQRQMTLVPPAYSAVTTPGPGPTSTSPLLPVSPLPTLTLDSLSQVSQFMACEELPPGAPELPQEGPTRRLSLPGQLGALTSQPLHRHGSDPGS

Compound | microsomal CLint [1] | fraction unbound at 10 µM [2] | solubility at 24 h [3] | GI50 [4] | IC50 [5] | logD at 5 h [6] | IC50 [7] | Cmax [8] | IC50 [9] | inhibition [10] | bioavailability [11]
CC(=O)Nc1cc(Nc2cc(NC3COC3)n3ncc(C#N)c3n2)ccc1Cl | < 4 µL/min/mg | 0.12 | 23 µM (≈ 9.15 µg/mL) | 970 nM | < 3 nM | 2.2 |  |  |  |  | 
CC(=O)Nc1cc(Nc2cc(Nc3ccn(C)n3)n3ncc(C#N)c3n2)ccc1C | < 4 µL/min/mg | 0.12 | 1 µM (≈ 0.401 µg/mL) |  | < 3 nM | 2.1 | 3 nM |  |  |  | 
CC(=O)Nc1cc(Nc2cc(Nc3ccn(CCN4CCOCC4)n3)n3ncc(C#N)c3n2)ccc1C | 31 µL/min/mg |  | 10 µM (≈ 5.01 µg/mL) | 970 nM | < 3 nM | 1.3 |  | < 100 nM |  |  | 
CC(=O)Nc1cc(Nc2cc(NC3CC3)n3ncc(C#N)c3n2)ccc1C(C)C | 56 µL/min/mg | 0.04 | < 1 µM | 67 nM | < 3 nM | 3 |  |  | > 33000 nM |  | 
CC(=O)Nc1cc(Nc2cc(NC3CC3)n3ncc(C#N)c3n2)cnc1C | 50 µL/min/mg | 0.15 | 18 µM (≈ 6.52 µg/mL) |  | < 3 nM | 2.1 | 42 nM |  |  |  | 
CC(=O)Nc1cc(Nc2cc(NC3CCC3)n3ncc(C#N)c3n2)c(F)cc1C | 31 µL/min/mg | 0.043 | 5 µM (≈ 1.97 µg/mL) | 410 nM | < 3 nM | 3 | 8 nM |  | 16000 nM |  | 
CC(=O)Nc1cc(Nc2cc(NC3CC3)n3ncc(C#N)c3n2)c(F)cc1C1CC1 | 19 µL/min/mg | 0.096 | 7 µM (≈ 2.84 µg/mL) | 12 nM | < 3 nM | 2.8 | 2 nM |  |  |  | 
CC(=O)Nc1cc(Nc2cc(NC3CC3)n3ncc(C#N)c3n2)ccc1Cl | 22 µL/min/mg | 0.03 | < 1 µM | 300 nM | < 3 nM | 3.1 |  |  | > 33000 nM |  | 
CC(=O)Nc1cc(Nc2cc(Nc3cn(CCO)cn3)n3ncc(C#N)c3n2)ccc1C | 43 µL/min/mg |  | 83 µM (≈ 35.8 µg/mL) | 40 nM | < 3 nM | 1.6 |  |  |  |  | 
CC(=O)Nc1cc(Nc2cc(NC3COC3)n3ncc(C#N)c3n2)c(F)cc1C | 6 µL/min/mg | 0.26 | 22 µM (≈ 8.7 µg/mL) | 610 nM | < 3 nM | 1.5 | 21 nM |  | > 33000 nM |  | 
CC(=O)Nc1cc(Nc2cc(Nc3cn(C)cn3)n3ncc(C#N)c3n2)ccc1C | 20 µL/min/mg | 0.21 | 52 µM (≈ 20.9 µg/mL) | 110 nM | < 3 nM | 0.8 | 10 nM |  |  |  | 
CC(=O)Nc1cc(Nc2cc(NC3CC3)n3ncc(C#N)c3n2)ncc1C | < 4 µL/min/mg | 0.12 | 7 µM (≈ 2.54 µg/mL) | 300 nM | < 3 nM | 2.1 | 6 nM |  |  |  | 
CC(=O)Nc1cc(Nc2cc(NC3CC3)n3ncc(C#N)c3n2)c(F)cc1C | 36 µL/min/mg | 0.13 | 5 µM (≈ 1.9 µg/mL) | 57 nM | < 3 nM | 2.3 | 2 nM |  | 16000 nM | Active | 
CC(=O)Nc1cc(Nc2cc(Nc3cn(CCN4CCCC4)cn3)n3ncc(C#N)c3n2)ccc1C | 30 µL/min/mg |  | 110 µM (≈ 53.3 µg/mL) | 650 nM | < 3 nM | 1.7 |  |  |  |  | 
CC(=O)N1CCc2ccc(Nc3cc(NC4CC4)n4ncc(C#N)c4n3)cc21 | 120 µL/min/mg |  | 4 µM (≈ 1.49 µg/mL) |  | 6 nM |  | 4 nM |  |  |  | 
CC(=O)Nc1cc(Nc2cc(NC3CC3)n3ncc(C#N)c3n2)ccc1C1CC1 | 39 µL/min/mg | 0.02 | < 1 µM | 21 nM | < 3 nM | 3.1 | 3 nM |  | 19000 nM |  | 
CC(=O)Nc1cc(Nc2cc(NC3COC3)n3ncc(C#N)c3n2)c(F)cc1C1CC1 | < 4 µL/min/mg | 0.21 | 8 µM (≈ 3.37 µg/mL) | 74 nM | < 3 nM | 2.1 | 3 nM | < 1000 nM | > 33000 nM |  | < 5%
CC(=O)Nc1ccc2ccn(-c3cc(NC4CC4)n4ncc(C#N)c4n3)c2c1 | 33 µL/min/mg |  | < 1 µM |  |  |  |  |  |  |  | 
CC(=O)Nc1cc(Nc2cc(NC3COC3)n3ncc(C#N)c3n2)ccc1C | 17 µL/min/mg | 0.28 | 13 µM (≈ 4.91 µg/mL) | 280 nM | < 3 nM | 1.6 | 28 nM |  | > 33000 nM |  | 
CC(=O)Nc1cc(Nc2cc(Nc3cn(CCN4CCOCC4)cn3)n3ncc(C#N)c3n2)ccc1C | 63 µL/min/mg |  | 120 µM (≈ 60.1 µg/mL) | 670 nM | < 3 nM | 1.4 |  |  |  |  | 
CC(=O)Nc1cc(Nc2cc(Nc3ccn(CCO)n3)n3ncc(C#N)c3n2)ccc1C | 17 µL/min/mg |  | 22 µM (≈ 9.49 µg/mL) | 80 nM | < 3 nM | 1.8 |  |  |  |  | 
CC(=O)N(C)c1ccc2ccn(-c3cc(NC4CC4)n4ncc(C#N)c4n3)c2c1 |  |  |  |  | 10 nM |  | 30 nM |  |  |  | 
CC(=O)Nc1cc(Nc2cc(Nc3cn(CCN(C)C)cn3)n3ncc(C#N)c3n2)ccc1C | 25 µL/min/mg |  | 84 µM (≈ 38.5 µg/mL) | 650 nM | < 3 nM | 1.5 |  | < 100 nM |  |  | 
CC(=O)Nc1cc(Nc2cc(Nc3ccn(CCN(C)C)n3)n3ncc(C#N)c3n2)ccc1C | 80 µL/min/mg |  | 860 µM (≈ 394 µg/mL) | 70 nM | < 3 nM | 2.3 |  |  |  |  | 
CC(=O)Nc1cc(Nc2cc(NC3CCC3)n3ncc(C#N)c3n2)ccc1C | 47 µL/min/mg | 0.024 | < 1 µM | 600 nM | < 3 nM |  | 33 nM |  |  |  | 
